Measurements taken from ChEMBL document CHEMBL3112527, “Quinoline-pyrimidine hybrids: synthesis, antiplasmodial activity, SAR, and mode of action studies” (J Med Chem, 2014).
Values after ≈ are worked out from the molar mass of the structure shown. Active and inactive are the calls of the source. The rule behind the calls is not given here.

Key:
[1] = tested on: Influenza A virus; test: Antiviral activity against influenza A virus H1N1 infected in MDCK cells assessed as inhibition of virus-induced cytopathicity; type: functional, organism-based
Outline: (§1)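 Confluent monolayers in 96-well plates were inoculated with 100 CCID50 of virus in the presence of varying concentrations of compound. Read-out was inhibition of virus-induced cytopathicity, compared with untreated infected cultures. Cytotoxicity was judged microscopically or by MTT viability staining.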

[2] = tested on: Influenza A virus H3N2; test: Antiviral activity against Influenza A virus H3N2 infected in MDCK cells assessed as inhibition of virus-induced cytopathicity; type: functional, organism-based; outline: as §1
[3] = tested on: Human betaherpesvirus 5; test: Antiviral activity against Cytomegalovirus AD169 infected in HEL cells assessed as inhibition of virus-induced cytopathicity; type: functional, organism-based
[4] = tested on: Human alphaherpesvirus 1; test: Antiviral activity against HSV-1 KOS infected in HEL cells assessed as inhibition of virus-induced cytopathicity; type: functional, organism-based
Outline: (§2)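 Confluent monolayers (HEL, Vero, HeLa or CrFK, as applicable) were inoculated with 100 CCID50 of virus, with 1 CCID50 being the dose that infects 50% of cultures. Infection ran in the presence of varying compound concentrations. Inhibition of virus-induced cytopathicity was scored against infected cultures left untreated.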

[5] = Aqueous solubility of the compound in PBS buffer at pH 7.4 after 24 hrs by HPLC analysis; type: physicochemical; settings: pH 7.4, 24 h
[6] = tested on: Plasmodium falciparum; test: Antiplasmodial activity against chloroquine-resistant asexual erythrocytic stage of Plasmodium falciparum Dd2 assessed as parasite growth inhibition by lactate dehydrogenase assay; type: functional, organism-based
Outline: (§3)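 Parasite lactate dehydrogenase assay (modified Makler method). Samples held as 20 mg/mL stocks in DMSO, diluted on test day. Full dose-response: starting at 10 μg/mL, 2-fold serial dilution in complete medium over 10 concentrations down to 0.02 μg/mL. Chloroquine, artesunate and MMV390048 served as references. IC50 from nonlinear dose-response curve fitting; mean of three independent experiments.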

[7] = tested on: Punta Toro virus; test: Antiviral activity against Punta Toro virus infected in African green monkey Vero cells assessed as inhibition of virus-induced cytopathicity; type: functional, organism-based; outline: as §2
[8] = tested on: Human alphaherpesvirus 1; test: Antiviral activity against thymidine kinase-negative acyclovir-resistant HSV-1 KOS infected in HEL cells assessed as inhibition of virus-induced cytopathicity; type: functional, organism-based; outline: as §1
[9] = tested on: Mammalian orthoreovirus 1; test: Antiviral activity against Reovirus 1 infected in African green monkey Vero cells assessed as inhibition of virus-induced cytopathicity; type: functional, organism-based; outline: as §2
[10] = tested on: Respiratory syncytial virus; test: Antiviral activity against Respiratory syncytial virus infected in human HeLa cells assessed as inhibition of virus-induced cytopathicity; type: functional, organism-based; outline: as §2
[11] = n-octanol-PBS buffer distribution coefficient, log D of the compound at pH 7.4 after 24 hrs by HPLC analysis; type: physicochemical
[12] = tested on: Felid alphaherpesvirus 1; test: Antiviral activity against Feline herpesvirus infected in cat CRFK cells assessed as inhibition of virus-induced cytopathicity; type: functional, organism-based; outline: as §2
[13] = tested on: Sindbis virus; test: Antiviral activity against Sindbis virus infected in African green monkey Vero cells assessed as inhibition of virus-induced cytopathicity; type: functional, organism-based
[14] = tested on: Human alphaherpesvirus 2; test: Antiviral activity against HSV-2 G infected in HEL cells assessed as inhibition of virus-induced cytopathicity; type: functional, organism-based; settings: strain G; outline: as §2
[15] = tested on: Vaccinia virus; test: Antiviral activity against Vaccinia virus infected in HEL cells assessed as inhibition of virus-induced cytopathicity; type: functional, organism-based; settings: Orthopoxvirus vaccinia; outline: as §1
[16] = Selectivity index, ratio of CC50 for cat CRFK cells to IC50 for chloroquine-resistant asexual erythrocytic stage of Plasmodium falciparum Dd2; type: functional
Outline: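 Ratio of CRFK CC50 (μM) to Dd2 IC50 […]. CC50 is the 50% cytotoxic concentration in feline kidney CRFK cells, measured as cell viability by colorimetric formazan-based MTS assay. Dd2 IC50 is from the parasite LDH growth-inhibition assay.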

[17] = Solubility of the compound in octanol at pH 7.4 by HPLC analysis; type: physicochemical
[18] = Cytotoxicity against human HeLa cells assessed as alteration of cell morphology by microscopic analysis; type: cell-based; settings: read-out: MIC
Outline: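 Cells (Vero, HEL, MDCK or HeLa) were exposed to a range of sample concentrations. The value reported is the concentration required to cause a microscopically detectable alteration of normal cell morphology.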

[19] = tested on: Vesicular stomatitis virus; test: Antiviral activity against Vesicular stomatitis virus infected in HEL cells assessed as inhibition of virus-induced cytopathicity; type: functional, organism-based; outline: as §1
[20] = tested on: Coxsackievirus B4; test: Antiviral activity against Coxsackievirus B4 infected in African green monkey Vero cells assessed as inhibition of virus-induced cytopathicity; type: functional, organism-based; outline: as §2
[21] = tested on: Human betaherpesvirus 5; test: Antiviral activity against Cytomegalovirus Davis infected in HEL cells assessed as inhibition of virus-induced cytopathicity; type: functional, organism-based
[22] = tested on: Human alphaherpesvirus 3; test: Antiviral activity against Varicella-zoster virus infected in HEL cells assessed as inhibition of virus-induced cytopathicity; type: functional, organism-based
[23] = tested on: Plasmodium falciparum; test: Antiplasmodial activity against chloroquine-sensitive asexual erythrocytic stage of Plasmodium falciparum D10 assessed as parasite growth inhibition by lactate dehydrogenase assay; type: functional, organism-based; outline: as §3
[24] = tested on: Human respirovirus 3; test: Antiviral activity against parainfluenza virus 3 infected in African green monkey Vero cells assessed as inhibition of virus-induced cytopathicity; type: functional, organism-based; outline: as §2
[25] = tested on: Coxsackievirus B4; test: Antiviral activity against Coxsackievirus B4 infected in human HeLa cells assessed as inhibition of virus-induced cytopathicity; type: functional, organism-based; outline: as §2
[26] = Cytotoxicity against cat CRFK cells assessed as cell viability by MTS assay; type: cell-based, Felis catus
Outline: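 CRFK cells were exposed to varying sample concentrations. Cell viability was measured with the colorimetric formazan-based MTS assay, and the 50% cytotoxic concentration (CC50) was derived from it.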

[27] = tested on: Feline coronavirus; test: Antiviral activity against Feline coronavirus infected in cat CRFK cells assessed as inhibition of virus-induced cytopathicity; type: functional, organism-based; outline: as §2
[28] = tested on: Vesicular stomatitis virus; test: Antiviral activity against Vesicular stomatitis virus infected in human HeLa cells assessed as inhibition of virus-induced cytopathicity; type: functional, organism-based; outline: as §1

SMILES	inhibition [1]	inhibition [2]	inhibition [3]	inhibition [4]	solubility [5]	inhibition [7]	inhibition [8]	inhibition [9]	inhibition [10]	logD at 24 h [11]	inhibition [12]	inhibition [13]	inhibition [14]	inhibition [15]	solubility [17]	MCC [18]	inhibition [19]	inhibition [20]	inhibition [21]	IC50 [23]	further results
Clc1ccc2c(NCCCNc3nccc(Cl)n3)ccnc2c1	inactive	inactive	inactive	inactive	0.4 µM (≈ 0.139 µg/mL)	inactive	inactive	inactive	inactive	0.657	inactive	inactive	inactive	inactive	1.81 µM (≈ 0.63 µg/mL)	> 100 µM	inactive	inactive	inactive	244 nM	IC50 [6]: 478 nM; Ratio CC50/IC50 [16]: >209; inhibition [22]: inactive; inhibition [24]: inactive; inhibition [25]: inactive; CC50 [26]: > 100 µM; inhibition [27]: inactive; inhibition [28]: inactive
Clc1ccc2c(NCCCCCCCCNc3nccc(Cl)n3)ccnc2c1	inactive	inactive	inactive	inactive	0.09 µM (≈ 0.0377 µg/mL)	inactive	inactive	inactive	inactive	1.51	inactive	inactive	inactive	inactive	2.91 µM (≈ 1.22 µg/mL)	20 µM	inactive	inactive	inactive	1060 nM	inhibition [22]: inactive; inhibition [24]: inactive; inhibition [25]: inactive; CC50 [26]: 10 µM; inhibition [27]: inactive; inhibition [28]: inactive
Clc1ccc2c(NCCNc3ccnc(Cl)n3)ccnc2c1	inactive	inactive	inactive	inactive	0.68 µM (≈ 0.227 µg/mL)	inactive	inactive	inactive	inactive	0.489	inactive	inactive	inactive	inactive	2.09 µM (≈ 0.698 µg/mL)	4 µM	inactive	inactive	inactive	1430 nM	inhibition [22]: inactive; inhibition [24]: inactive; inhibition [25]: inactive; CC50 [26]: > 100 µM; inhibition [27]: inactive; inhibition [28]: inactive
C[C@H]1[C@H](OC(=O)CCC(=O)O)O[C@@H]2O[C@@]3(C)CC[C@H]4[C@H](C)CC[C@@H]1[C@@]24OO3 [ARTESUNATE]																				6.3 nM	
CS(=O)(=O)c1ccc(-c2cnc(N)c(-c3ccc(C(F)(F)F)nc3)c2)cc1 [MMV-048]																				9.01 nM	
Clc1ccc2c(NCCCCCCCNc3nccc(Cl)n3)ccnc2c1	inactive	inactive	inactive	inactive	0.13 µM (≈ 0.0526 µg/mL)	inactive	inactive	inactive	inactive	1.16	inactive	inactive	inactive	inactive	1.92 µM (≈ 0.776 µg/mL)	4 µM	inactive	inactive	inactive	383 nM	inhibition [22]: inactive; inhibition [24]: inactive; inhibition [25]: inactive; CC50 [26]: > 100 µM; inhibition [27]: inactive; inhibition [28]: inactive
Clc1ccnc(N2CCOCC2)n1	inactive	inactive	inactive	inactive	9 µM (≈ 1.8 µg/mL)	inactive	inactive	inactive	inactive	0.13	inactive	inactive	inactive	inactive	12.1 µM (≈ 2.42 µg/mL)	> 100 µM	inactive	inactive	inactive	15000 nM	inhibition [22]: inactive; inhibition [24]: inactive; inhibition [25]: inactive; CC50 [26]: > 100 µM; inhibition [27]: inactive; inhibition [28]: inactive
Clc1ccc2c(NCCCCCCCCCCCCNc3nccc(Cl)n3)ccnc2c1	inactive	inactive	inactive	inactive	0.05 µM (≈ 0.0237 µg/mL)	inactive	inactive	inactive	inactive	2.59	inactive	inactive	inactive	inactive	19.4 µM (≈ 9.2 µg/mL)	20 µM	inactive	inactive	inactive	4310 nM	inhibition [22]: inactive; inhibition [24]: inactive; inhibition [25]: inactive; CC50 [26]: 19 µM; inhibition [27]: inactive; inhibition [28]: inactive
Clc1ccc2c(NCCCCCCCCCCNc3nccc(Cl)n3)ccnc2c1	inactive	inactive	inactive	inactive	0.07 µM (≈ 0.0312 µg/mL)	inactive	inactive	inactive	inactive	1.99	inactive	inactive	inactive	inactive	6.82 µM (≈ 3.04 µg/mL)	4 µM	inactive	inactive	inactive	3340 nM	inhibition [22]: inactive; inhibition [24]: inactive; inhibition [25]: inactive; CC50 [26]: 4.4 µM; inhibition [27]: inactive; inhibition [28]: inactive
